{"source": "ChEMBL document CHEMBL2384965", "about": "“ABSOLUTE CONFIGURATION AND BIOLOGICAL PROPERTIES OF ENANTIOMERS OF CFTR INHIBITOR BPO-27” (ACS Med Chem Lett, 2013)", "key": {"[1]": {"assay": "Drug metabolism in rat liver microsomes at 5 uM measured over 4 hrs by LC/MS analysis in presence of NADPH", "assay_type": "ADME, Microsome", "details": "read-out: Drug metabolism"}, "[2]": {"assay": "Half life in CD1 mouse at 10 mg/kg, ip administered as bolus dose", "assay_type": "ADME, organism-based", "parameters": "dose 10 mg/kg, route intraperitoneal", "details": "in vivo", "in_short": "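Single bolus i.p. dose of 10 mg/kg in mice, given in 5% DMSO, 2.5% Tween-80 and 2.5% PEG400 in water. Blood sampled at set times; serum compound measured by LC/MS ion chromatograms (m/z 548 [M+H]+) against a calibration of known amounts spiked into blood (linear, sensitivity better than 500 nM). Mean ± S.E., n = 3; t1/2 from the decay of the parent compound.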"}, "[3]": {"assay": "Drug uptake in CD1 mouse kidney at 10 mg/kg, ip administered as bolus dose measured at 4 hrs by LC-MS analysis", "assay_type": "ADME, organism-based", "parameters": "dose 10 mg/kg, route intraperitoneal", "details": "read-out: Drug uptake", "in_short": "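Mice received a single bolus intraperitoneal dose of 10 mg/kg in 5% DMSO, 2.5% Tween-80 and 2.5% PEG400 in water. Kidney homogenate was taken at 4 h and the compound measured by LC/MS (3 mice).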"}, "[4]": {"system": "Serum", "assay": "Metabolic stability in mouse serum assessed as formation of (S)-BPO-27 at 5 mg measured at 4 hrs by hydrogen-deuterium exchange assay", "assay_type": "ADME, cell-free"}, "[5]": {"target": "T1, Cystic fibrosis transmembrane conductance regulator (Homo sapiens, UniProt P13569)", "assay": "Inhibition of wild type human CFTR chloride conductance expressed in forskolin-stimulated rat FRT cells by short-circuit current analysis in presence of transepithelial chloride gradient", "assay_type": "cell-based", "in_short": "(§1)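 FRT epithelial cells expressing human wild-type CFTR, basolateral membrane permeabilized with amphotericin B, transepithelial chloride gradient applied. CFTR chloride conductance activated with 10 μM forskolin; inhibition read as the reduction in short-circuit current.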"}, "[6]": {"target": "T1, Cystic fibrosis transmembrane conductance regulator", "assay": "Inhibition of wild type human CFTR chloride conductance expressed in forskolin-stimulated rat FRT cells at 100 nM by short-circuit current analysis in presence of transepithelial chloride gradient", "assay_type": "cell-based", "in_short": "as §1"}, "[7]": {"system": "Serum", "assay": "Metabolic stability in mouse serum at 5 mg after 4 hrs by hydrogen-deuterium exchange assay", "assay_type": "ADME, cell-free"}}, "note": "Calls of active or inactive are those of the source. The calls are words filed in the database; no cut-off is given here.", "data": [{"smiles": "Cn1c(=O)c2c(-c3ccccc3)n3c(c2n(C)c1=O)[C@@H](c1ccc(Br)o1)Oc1ccc(C(=O)O)cc1-3", "values": [{"measurement": "metabolised at 4 h, 5 µM", "setting": "[1]", "result": "< 5", "unit": "%"}]}, {"smiles": "Cn1c(=O)c2c(-c3ccccc3)n3c(c2n(C)c1=O)[C@H](c1ccc(Br)o1)Oc1ccc(C(=O)O)cc1-3", "values": [{"measurement": "metabolised at 4 h, 5 µM", "setting": "[1]", "result": "< 5", "unit": "%"}, {"measurement": "half-life", "setting": "[2]", "result": 1.6, "unit": "h"}, {"measurement": "concentration at 4 h", "setting": "[3]", "result": 600, "unit": "nM"}, {"measurement": "Stability", "setting": "[4]", "result": "Stable"}]}, {"smiles": "CC(C)N.Cn1c(=O)c2c(-c3ccccc3)n3c(c2n(C)c1=O)[C@H](c1ccc(Br)o1)Oc1ccc(C(=O)O)cc1-3", "note": "[listing 1 of 2 here]", "values": [{"measurement": "inhibition", "setting": "[5]", "result": "Dose-dependent effect"}, {"measurement": "inhibition", "setting": "[6]", "result": "Active"}]}, {"smiles": "CC(C)N.Cn1c(=O)c2c(-c3ccccc3)n3c(c2n(C)c1=O)[C@H](c1ccc(Br)o1)Oc1ccc(C(=O)O)cc1-3", "note": "[listing 2 of 2 here]", "values": [{"measurement": "IC50", "setting": "[5]", "result": 4, "unit": "nM"}]}, {"smiles": "CCOC(=O)c1ccc2c(c1)-n1c(-c3ccccc3)c3c(=O)n(C)c(=O)n(C)c3c1[C@@H](c1ccc(Br)o1)O2", "values": [{"measurement": "inhibition", "setting": "[6]", "result": "inactive"}]}, {"smiles": "CC(C)N.Cn1c(=O)c2c(-c3ccccc3)n3c(c2n(C)c1=O)[C@@H](c1ccc(Br)o1)Oc1ccc(C(=O)O)cc1-3", "note": "[listing 1 of 2 here]", "values": [{"measurement": "inhibition", "setting": "[6]", "result": "inactive"}]}, {"smiles": "CC(C)N.Cn1c(=O)c2c(-c3ccccc3)n3c(c2n(C)c1=O)[C@@H](c1ccc(Br)o1)Oc1ccc(C(=O)O)cc1-3", "note": "[listing 2 of 2 here]", "values": [{"measurement": "Stability", "setting": "[7]", "result": "Stable"}]}]}
